Experimental data taken from ChEMBL document CHEMBL2311339, “Identification of GZD824 as an orally bioavailable inhibitor that targets phosphorylated and nonphosphorylated breakpoint cluster region-Abelson (Bcr-Abl) kinase and overcomes clinically acquired mutation-induced resistance against imatinib” (J Med Chem, 2013).
Active and inactive are the calls of the source. The calls are words filed in the database; no cut-off is given here.

Assays:
[1] = biological target: Cytochrome P450 2C9 (Homo sapiens, UniProt P11712); assay: Inhibition of human recombinant CYP2C9 after 30 mins; format: ADME
[2] = Intrinsic clearance in rat liver microsomes at 1 uM; format: ADME, Microsome; settings: read-out: CLH
[3] = system: K562; assay: Antitumor activity against human K562 cells xenografted in mouse assessed as decrease in tumor recurrence at 2 mg/kg, po qd for 20 days; format: functional, organism-based; parameters: dose 2 mg/kg
[4] = biological target: Tyrosine-protein kinase ABL1 (Homo sapiens, UniProt P00519, T315I); assay: Binding affinity to phosphorylated ABL1 T315I mutant (unknown origin) after 1 hr
[5] = system: Mus musculus; assay: Toxicity in human K562 cells xenografted mouse assessed as mortality; format: organism-based; settings: in vivo
Method in brief: (§1)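 K562 cells suspended in normal saline (2.5 × 10^7 cells/mL), 0.2 mL injected subcutaneously into the right flank. Mice were randomised once mean tumour volume reached 100−200 mm3. Oral gavage once daily for 14 days, in 1% DMSO/22.5% Cremophor/7.5% ethanol/69% saline. Tumour volume (L × W²/2) and body weight taken every 2 days; recurrence followed 20 days after dosing stopped. n = 10/group; unpaired t test versus vehicle.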

[6] = biological target: T1, Tyrosine-protein kinase ABL1 (Homo sapiens, UniProt P00519, M351T); assay: Binding affinity to phosphorylated ABL1 M351T mutant (unknown origin) after 1 hr
[7] = system: BaF3; assay: Antitumor activity against mouse BA/F3 cells expressing BCR-ABL T315I mutant allografted in po dosed SCID mouse assessed as inhibition of tumor growth administered qd for 14 days; format: functional, organism-based
Method in brief: (§2)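 Ba/F3 cells stably expressing Bcr-Abl (wild type or mutant) were grown in RPMI 1640 with 10% FBS and no IL-3, then suspended in saline (2.5 × 10^7 cells/mL) and given as 0.2 mL s.c. in the right flank. Groups were randomised at 100−200 mm3. Once-daily oral gavage for 14 days in DMSO/Cremophor/ethanol/saline vehicle; reference imatinib 50 or 100 mg/kg/day. Volume L × W²/2 every 2 days; n = 10; t test versus vehicle.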

[8] = system: BaF3; assay: Antitumor activity against mouse BA/F3 cells expressing BCR-ABL F317L mutant allografted in po dosed SCID mouse assessed as reduction of hepatosplenomegaly administered qd for 14 days; format: functional, organism-based
[9] = cells; settings: Mus musculus, BaF3, 72 h
[10] = system: K562; assay: Antitumor activity against human K562 cells xenografted in po dosed mouse assessed as inhibition of tumor growth administered qd for 14 days; format: functional, organism-based; method in brief: as §1
[11] = biological target: Cytochrome P450 1A2 (Homo sapiens, UniProt P05177); assay: Inhibition of human recombinant CYP1A2 at 30 uM after 30 mins; format: ADME; settings: recombinant enzyme, 0.5 h
[12] = biological target: Tyrosine-protein kinase ABL1 (Homo sapiens, UniProt P00519, Q252H); assay: Binding affinity to non phosphorylated ABL1 Q252H mutant (unknown origin) after 1 hr
[13] = biological target: Proto-oncogene tyrosine-protein kinase receptor Ret (Homo sapiens) (UniProt P07949); assay: Binding affinity to RET (unknown origin) at 10 nM after 2 hrs by FRET assay
[14] = biological target: Cytochrome P450 2C19 (Homo sapiens, UniProt P33261); assay: Inhibition of human recombinant CYP2C19 after 30 mins; format: ADME
[15] = system: K562; assay: Antitumor activity against human K562 cells xenografted in mouse assessed as reduction in tumor size at 2 to 10 mg/kg, po qd for 2 days; format: functional, organism-based
[16] = Cytotoxicity against mouse BA/F3 cells expressing BCR-ABL M351T mutant assessed as growth inhibition after 72 hrs by CCK-8 assay; settings: BaF3, 72 h
[17] = biological target: Cytochrome P450 2E1 (Homo sapiens, UniProt P05181); assay: Inhibition of human recombinant CYP2E1 at 30 uM after 30 mins; format: ADME; settings: recombinant enzyme, 0.5 h
[18] = system: KU812; assay: Antitumor activity against human KU812 cells xenografted in mouse assessed as induction of tumor regression at 1 mg/kg, po qd for 14 days; format: functional, organism-based; parameters: dose 1 mg/kg
[19] = Plasma concentration in rat after 12 hrs; format: ADME
Method in brief: (§3)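 Bismesylate salt given to rats as a single iv dose of 5 mg/kg or a single oral dose of 25 mg/kg. Plasma drug levels were followed over time to derive the PK parameters. The 12 h and 24 h plasma levels come from the oral 25 mg/kg dose.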

[20] = system: BaF3; assay: Antitumor activity against mouse BA/F3 cells expressing BCR-ABL T315I mutant allografted in SCID mouse assessed as suppression of cell proliferation at 1 to 20 mg/kg/day, po qd for 10 days; format: functional, organism-based
[21] = system: BaF3; assay: Antitumor activity against mouse BA/F3 cells expressing BCR-ABL T315I mutant allografted in SCID mouse assessed as inhibition of tumor growth at 5 to 10 mg/kg/day, po qd for 14 days; format: functional, organism-based; method in brief: as §2
[22] = Cytotoxicity against mouse BA/F3 cells expressing BCR-ABL E355G mutant assessed as growth inhibition after 72 hrs by CCK-8 assay; settings: BaF3, 72 h
[23] = biological target: Cytochrome P450 2D6 (Homo sapiens, UniProt P10635); assay: Inhibition of human recombinant CYP2D6 at 30 uM after 30 mins; format: ADME; settings: recombinant enzyme, 0.5 h
[24] = biological target: Tyrosine-protein kinase ABL1 (Homo sapiens, UniProt P00519, G250E); format: cell-based
[25] = biological target: T2, Tyrosine-protein kinase ABL1 (Homo sapiens, UniProt P00519); assay: Inhibition of human recombinant wild type ABL1 expressed in insect cells after 30 mins by FRET assay; format: cell-based
[26] = biological target: Receptor-type tyrosine-protein kinase FLT3 (Homo sapiens) (UniProt P36888); assay: Binding affinity to FLT3 (unknown origin) at 10 nM after 2 hrs by FRET assay
[27] = biological target: T1, Tyrosine-protein kinase ABL1; assay: Inhibition of human recombinant ABL1 M351T mutant expressed in insect cells after 30 mins by FRET assay; format: cell-based
[28] = Cytotoxicity against human SUP-B15 cells expressing BCR-ABL assessed as growth inhibition after 72 hrs by CCK-8 assay; format: functional, cell-based; settings: SUP-B15, 72 h
Method in brief: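 Log-phase human leukemia cells were seeded at about 3000 cells/well and treated 24 h later for 72 h. CCK-8 was then incubated with the cells for 3 h and read as OD450 − OD650. Viability was normalized to vehicle wells and cell-free blanks, and IC50 taken as the mean of three experiments.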

[29] = Half life in rat liver microsomes at 1 uM; format: ADME, Microsome
[30] = system: BaF3; assay: Antitumor activity against mouse BA/F3 cells expressing wild type BCR-ABL allografted in SCID mouse assessed as inhibition of tumor growth at 50 to 100 mg/kg/day, po qd for 14 days; format: functional, organism-based; method in brief: as §2
[31] = biological target: T2, Tyrosine-protein kinase ABL1; assay: Binding affinity to phosphorylated wild type ABL1 (unknown origin) after 1 hr
[32] = Apparent permeability from apical to basolateral side in human Caco2 cells by LC-MS/MS analysis; format: ADME, cell-based; settings: Caco-2
[33] = Clearance in rat at 5 mg/kg, iv; format: ADME, organism-based; parameters: dose 5 mg/kg, route intravenous; settings: in vivo; method in brief: as §3
[34] = system: BaF3; assay: Antitumor activity against mouse BA/F3 cells expressing BCR-ABL T315I mutant allografted in po dosed SCID mouse assessed as reduction of hepatosplenomegaly administered qd for 14 days; format: functional, organism-based

Cytochrome P450 2C19, sequence (P33261 whole entry): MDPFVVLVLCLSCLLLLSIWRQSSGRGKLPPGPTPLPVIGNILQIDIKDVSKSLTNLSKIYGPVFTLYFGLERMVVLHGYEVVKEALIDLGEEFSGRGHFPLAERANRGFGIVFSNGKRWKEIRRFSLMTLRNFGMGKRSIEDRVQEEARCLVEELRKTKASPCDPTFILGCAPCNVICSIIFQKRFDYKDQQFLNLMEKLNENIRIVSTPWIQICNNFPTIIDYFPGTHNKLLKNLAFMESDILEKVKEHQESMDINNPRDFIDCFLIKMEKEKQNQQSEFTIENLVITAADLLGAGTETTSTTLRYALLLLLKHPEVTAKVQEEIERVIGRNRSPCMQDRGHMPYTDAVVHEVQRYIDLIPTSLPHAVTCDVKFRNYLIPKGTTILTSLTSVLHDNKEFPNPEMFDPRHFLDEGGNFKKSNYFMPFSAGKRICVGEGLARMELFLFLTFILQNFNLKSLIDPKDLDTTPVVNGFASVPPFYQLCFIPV
Cytochrome P450 2E1, sequence (P05181 whole entry): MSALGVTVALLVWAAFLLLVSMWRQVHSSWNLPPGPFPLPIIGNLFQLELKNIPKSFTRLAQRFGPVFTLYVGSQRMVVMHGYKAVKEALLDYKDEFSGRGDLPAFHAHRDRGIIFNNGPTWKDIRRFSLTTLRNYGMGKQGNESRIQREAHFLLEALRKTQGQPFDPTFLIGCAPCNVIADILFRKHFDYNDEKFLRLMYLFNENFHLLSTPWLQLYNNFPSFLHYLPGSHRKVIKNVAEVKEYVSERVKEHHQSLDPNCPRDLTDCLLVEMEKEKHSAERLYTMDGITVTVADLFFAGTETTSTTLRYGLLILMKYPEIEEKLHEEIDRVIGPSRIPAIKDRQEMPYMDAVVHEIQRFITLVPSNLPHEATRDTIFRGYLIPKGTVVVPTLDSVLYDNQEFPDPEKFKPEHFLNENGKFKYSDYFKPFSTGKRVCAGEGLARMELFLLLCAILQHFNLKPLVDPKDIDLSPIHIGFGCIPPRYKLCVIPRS
Cytochrome P450 1A2, sequence (P05177 whole entry): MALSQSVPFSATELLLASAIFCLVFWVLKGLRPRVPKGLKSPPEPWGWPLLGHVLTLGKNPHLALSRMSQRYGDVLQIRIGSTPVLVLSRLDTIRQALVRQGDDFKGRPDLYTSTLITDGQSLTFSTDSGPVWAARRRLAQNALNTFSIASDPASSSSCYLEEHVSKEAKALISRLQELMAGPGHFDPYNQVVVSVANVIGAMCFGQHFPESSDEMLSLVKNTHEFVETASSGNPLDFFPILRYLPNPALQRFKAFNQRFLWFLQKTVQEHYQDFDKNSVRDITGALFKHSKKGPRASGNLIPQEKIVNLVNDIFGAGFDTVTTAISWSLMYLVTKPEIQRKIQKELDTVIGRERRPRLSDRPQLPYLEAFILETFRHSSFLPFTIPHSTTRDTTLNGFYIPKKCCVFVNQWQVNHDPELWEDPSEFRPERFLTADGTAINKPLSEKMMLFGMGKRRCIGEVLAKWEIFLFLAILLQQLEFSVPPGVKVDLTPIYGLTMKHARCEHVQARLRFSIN
Receptor-type tyrosine-protein kinase FLT3 (Homo sapiens), sequence (P36888 whole entry): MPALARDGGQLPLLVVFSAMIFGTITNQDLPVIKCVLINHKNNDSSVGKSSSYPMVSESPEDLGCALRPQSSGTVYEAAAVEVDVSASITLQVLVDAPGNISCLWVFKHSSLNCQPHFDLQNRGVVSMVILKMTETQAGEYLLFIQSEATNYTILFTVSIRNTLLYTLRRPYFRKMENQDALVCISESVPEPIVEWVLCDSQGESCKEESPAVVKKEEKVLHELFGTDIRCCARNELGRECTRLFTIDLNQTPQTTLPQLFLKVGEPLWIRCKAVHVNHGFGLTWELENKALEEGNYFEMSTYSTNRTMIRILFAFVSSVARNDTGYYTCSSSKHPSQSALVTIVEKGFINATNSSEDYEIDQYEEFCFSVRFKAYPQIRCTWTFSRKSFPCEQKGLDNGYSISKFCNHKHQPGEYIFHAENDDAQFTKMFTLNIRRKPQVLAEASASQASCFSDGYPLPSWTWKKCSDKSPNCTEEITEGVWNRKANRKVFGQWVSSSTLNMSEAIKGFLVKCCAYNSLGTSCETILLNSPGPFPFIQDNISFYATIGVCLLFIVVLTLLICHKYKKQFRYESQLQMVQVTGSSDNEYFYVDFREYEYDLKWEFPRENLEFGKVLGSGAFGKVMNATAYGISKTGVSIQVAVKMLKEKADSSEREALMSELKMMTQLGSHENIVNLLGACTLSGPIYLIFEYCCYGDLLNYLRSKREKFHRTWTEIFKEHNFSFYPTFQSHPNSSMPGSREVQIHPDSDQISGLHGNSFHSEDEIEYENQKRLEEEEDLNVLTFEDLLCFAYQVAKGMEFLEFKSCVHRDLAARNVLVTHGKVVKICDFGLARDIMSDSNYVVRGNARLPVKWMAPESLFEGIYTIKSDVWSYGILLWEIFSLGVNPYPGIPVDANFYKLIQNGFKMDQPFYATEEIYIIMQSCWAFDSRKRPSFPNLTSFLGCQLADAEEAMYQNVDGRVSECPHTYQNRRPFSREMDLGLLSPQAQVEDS
Cytochrome P450 2C9, sequence (P11712 whole entry): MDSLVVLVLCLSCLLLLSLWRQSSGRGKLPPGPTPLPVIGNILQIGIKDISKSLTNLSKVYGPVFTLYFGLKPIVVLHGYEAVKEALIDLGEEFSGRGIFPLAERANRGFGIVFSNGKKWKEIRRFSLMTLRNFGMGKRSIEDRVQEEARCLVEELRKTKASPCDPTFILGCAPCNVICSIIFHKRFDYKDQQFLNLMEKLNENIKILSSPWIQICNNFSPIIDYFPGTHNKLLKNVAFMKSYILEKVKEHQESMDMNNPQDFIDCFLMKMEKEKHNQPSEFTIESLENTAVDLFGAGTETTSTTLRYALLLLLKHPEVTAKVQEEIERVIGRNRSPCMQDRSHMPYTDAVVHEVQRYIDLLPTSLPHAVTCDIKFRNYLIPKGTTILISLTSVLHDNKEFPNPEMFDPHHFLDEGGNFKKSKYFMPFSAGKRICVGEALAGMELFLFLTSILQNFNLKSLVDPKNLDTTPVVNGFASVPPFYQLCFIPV
Cytochrome P450 2D6, sequence (P10635 whole entry): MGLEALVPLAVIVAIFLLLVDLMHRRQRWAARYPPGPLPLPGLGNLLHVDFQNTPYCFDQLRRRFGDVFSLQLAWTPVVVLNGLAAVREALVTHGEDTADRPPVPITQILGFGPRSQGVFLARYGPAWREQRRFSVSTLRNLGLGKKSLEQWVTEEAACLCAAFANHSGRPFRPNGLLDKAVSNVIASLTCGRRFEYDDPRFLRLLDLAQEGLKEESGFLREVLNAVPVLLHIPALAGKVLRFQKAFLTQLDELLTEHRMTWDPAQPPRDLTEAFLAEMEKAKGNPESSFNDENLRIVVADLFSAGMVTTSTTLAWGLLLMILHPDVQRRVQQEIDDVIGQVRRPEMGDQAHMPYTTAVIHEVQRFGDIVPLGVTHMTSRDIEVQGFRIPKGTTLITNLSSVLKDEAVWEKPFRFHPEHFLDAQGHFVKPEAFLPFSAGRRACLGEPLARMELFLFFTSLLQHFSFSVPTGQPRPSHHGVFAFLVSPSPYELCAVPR
Proto-oncogene tyrosine-protein kinase receptor Ret (Homo sapiens), sequence (P07949 whole entry): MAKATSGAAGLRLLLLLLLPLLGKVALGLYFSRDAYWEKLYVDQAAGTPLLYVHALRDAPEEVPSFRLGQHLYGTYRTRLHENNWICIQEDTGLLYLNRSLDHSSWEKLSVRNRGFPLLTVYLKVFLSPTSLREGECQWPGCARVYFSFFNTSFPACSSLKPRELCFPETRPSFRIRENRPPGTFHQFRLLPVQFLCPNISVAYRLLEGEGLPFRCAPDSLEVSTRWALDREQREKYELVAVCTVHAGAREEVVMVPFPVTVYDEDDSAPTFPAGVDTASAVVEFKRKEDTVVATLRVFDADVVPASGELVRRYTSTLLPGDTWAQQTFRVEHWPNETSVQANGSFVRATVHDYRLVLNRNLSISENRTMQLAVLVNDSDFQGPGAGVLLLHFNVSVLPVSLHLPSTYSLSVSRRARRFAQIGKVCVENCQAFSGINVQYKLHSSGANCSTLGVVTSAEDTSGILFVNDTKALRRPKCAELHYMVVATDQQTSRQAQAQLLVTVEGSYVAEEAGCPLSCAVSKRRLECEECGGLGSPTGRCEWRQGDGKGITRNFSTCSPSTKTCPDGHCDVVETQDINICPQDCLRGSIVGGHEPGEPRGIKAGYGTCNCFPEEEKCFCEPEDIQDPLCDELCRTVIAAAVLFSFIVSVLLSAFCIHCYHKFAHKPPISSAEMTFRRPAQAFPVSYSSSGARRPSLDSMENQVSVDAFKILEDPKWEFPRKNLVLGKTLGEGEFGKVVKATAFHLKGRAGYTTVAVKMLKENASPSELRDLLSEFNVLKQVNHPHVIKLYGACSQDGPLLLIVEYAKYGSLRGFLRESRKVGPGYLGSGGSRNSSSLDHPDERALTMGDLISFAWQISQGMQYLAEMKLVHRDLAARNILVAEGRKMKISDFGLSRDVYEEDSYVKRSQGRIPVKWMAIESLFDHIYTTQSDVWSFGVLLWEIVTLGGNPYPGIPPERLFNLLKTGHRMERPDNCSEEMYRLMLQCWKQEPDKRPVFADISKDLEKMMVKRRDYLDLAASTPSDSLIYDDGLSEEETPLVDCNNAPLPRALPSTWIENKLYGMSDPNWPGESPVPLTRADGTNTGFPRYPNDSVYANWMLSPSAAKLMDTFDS

SMILES: Cc1ccc(C(=O)Nc2ccc(CN3CCN(C)CC3)c(C(F)(F)F)c2)cc1C#Cc1cnc2[nH]ncc2c1 [OLVEREMBATINIB]
- IC50 [1]: 110000 pM
- microsomal CLint at 1 µM [2]: 36.4 µL/min/mg
- Activity [3]: inactive
- Kd [4]: 3200 pM
- Activity [5]: Non-toxic
- Kd [6]: 230 pM
- TGI [7]: Active
- Activity [8]: Active
- IC50 [9]: 6000 pM
- TGI [10]: Dose-dependent effect
- inhibition (INH) [11]: Not Active
- Kd [12]: 460 pM
- Activity [13]: inactive
- IC50 [14]: 990000 pM
- Activity [15]: Active
- IC50 [16]: 200 pM
- inhibition (INH) [17]: Not Active
- Activity [18]: Active
- concentration at 12 h [19]: 270 nM
- Activity [20]: Dose-dependent effect
- TGI [21]: inactive
- IC50 [22]: 2600 pM
- inhibition (INH) [23]: Not Active
- IC50 [24]: 710 pM
- IC50 [25]: 340 pM
- Activity [26]: inactive
- IC50 [27]: 290 pM
- IC50 [28]: 2500 pM
- half-life at 1 µM [29]: 56 min
- TGI [30]: Dose-dependent effect
- Kd [31]: 340 pM
- Papp A→B [32]: 0.32 ×10⁻⁶ cm/s
- clearance [33]: 28.3 mL/min/kg
- Activity [34]: Active
